# eIF4H FP inh: inhibitors of RNA binding by human eIF4H | Q15056 | eIF4H fluorescence polarization binding assay | inhibition, % at 35 µM | 0.94% of 290,000 active | AID 2012;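 note: calls also rest on retests at 20 µM and on dose response follow-up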
# PABP FP inh: blocks human PABP binding to poly(A) RNA; P11940; fluorescence polarization; inhibition, % at 35 µM; 1% of 290,000 active;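 note: calls also rest on retests at 20 µM and on dose response follow-up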
# HCV NS3 hel inh: blocks Hepatitis C virus NS3 helicase unwinding; 0.56% of 290,000 active; inhibition, % at 10.9 µM; NS3 helicase DNA unwinding, Cy5 molecular beacon fluorescence;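 active = inhibition above the mean of all tested compounds plus 3 SD, set per campaign, cut at about 35% in these data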;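 note: 0% = DMSO wells and 100% = thioflavine S control wells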
#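 Measured by: Cy5 fluorescence, 0 and 60 min reads / Assay system: NS3 helicase fragment of HCV / Control set: low DMSO, high thioflavine S at 110 µM / Times: 1 h reaction at 25 °C, ATP-initiated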
# PABP1 MLLE inh: inhibitors of microRNA-mediated deadenylation, human PABP1 MLLE binding | P11940 | GST-MLLE / FITC-PAM2 fluorescence polarization | inhibition, % at 20 µM | 0.36% of 360,000 active; in the data active = inhibition above about 35%, passing the limit was not always enough;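 note: plate controls were DMSO wells with GST-MLLE for no effect and wells lacking GST-MLLE protein for full effect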
# DNA FID counter-1: counter-screen for HCV NS3 helicase inhibitors: DNA intercalator displacement | DNA fluorescent intercalator displacement, fluorescence | inhibition, % at 7.9 µM | 0.17% of 290,000 active | AID 1845; in the data active = inhibition above about 37%;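 note: 0% = vehicle and 100% = reference compound; higher means more ethidium bromide displaced from hairpin DNA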
# core dimer inh: HCV core protein dimerization inhibition; TR-FRET GST/Flag-core106 dimerization, 1536-well; 0.33% of 300,000 active; inhibition, % at 5 µM;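 active = inhibition above the mean of all tested compounds plus 3 SD, set per screening campaign, cut at about 45% in these data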
#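 assay system = GST-tagged and Flag-tagged HCV core protein residues 1-106 | controls = unlabelled core106 and no-GST-core106 wells | incubation = compound-protein-antibody incubation 4 h at 22.5 °C | probe or stimulus = Eu donor and XL665 acceptor anti-tag antibodies | read-out = % inhibition based on acceptor/donor emission ratio | signal = TR-FRET 671 and 617 nm emission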
# NS3 helicase cf: confirmation of Hepatitis C virus NS3 helicase inhibitors; shares compounds with HCV NS3 hel inh; NS3 helicase DNA unwinding, Cy5 molecular beacon fluorescence; inhibition, % at 10.9 µM; 31% of 1,600 active; AID 1943;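 active = inhibition above the mean of all tested compounds plus 3 SD, cutoff set per campaign, cut at about 36% in these data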
# DNA FID counter-2: displaces DNA intercalator in HCV helicase counter-screen | shares compounds with HCV NS3 hel inh | DNA fluorescent intercalator displacement, fluorescence | inhibition, % at 7.9 µM | 4% of 1,600 active | AID 1945; in the data active = inhibition above about 37%;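 note: 0% = vehicle and 100% = reference compound; higher means more displacement of ethidium bromide from the DNA hairpin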
# FID counter DR: DNA intercalator displacement in dose response. fluorescent intercalator displacement from DNA, fluorescence. AID 2172. 120 tested, under 10 active. shares compounds with HCV NS3 hel inh. IC50, µM
# Active calls of the source: *; ? = inconclusive; . = not tested or not shown; + = active, no number. A selection: hits, their analogues and other compounds. The true share with any hit is near 2%. Unless noted, the rule behind the calls is not given here.
SMILES,eIF4H FP inh,PABP FP inh,HCV NS3 hel inh,PABP1 MLLE inh,DNA FID counter-1,core dimer inh,NS3 helicase cf,DNA FID counter-2,others
CNc1ccc(Br)cc(C(=O)/C=C/c2cc(OC)ccc2OC)c1=O,33,-9,40*,-71,-22,24,61*,-9,FID counter DR=>79
Cc1ccccc1N=Cc1cccc(O)c1O,?,2,11,-2,4,-3,.,.,
Cc1cc(C(=O)Nc2ccccc2)c2ccccc2n1,-1,2,7,-8,-2,-4,.,.,
CCOC(=O)/C=C1\SCC(=O)N1CC(=O)NC1CCCCC1,4,4,4,-1,-2,3,.,.,
O=C(N/N=C/c1ccc([N+](=O)[O-])o1)c1ccc2c(c1)OCO2,79*,39*,40*,-5,-20,.,-12,6,
O=C(CSc1nc2ccccc2n1CCc1ccccc1)N1CCOCC1,-5,9,13,-7,-28,-3,.,.,
COc1ccccc1/C=C1\SC(=S)N(NS(=O)(=O)c2ccc(C)cc2)C1=O,-5,4,41*,13,-21,5,71*,-12,
O=C(c1ccc2ccccc2c1)C1CCCN(S(=O)(=O)c2cccnc2)C1 (centres undefined),-4,0,-4,25,-13,10,.,.,
O=C1C=CC(=Nc2ccc3c(c2)Cc2cc(F)ccc2-3)O1,.,.,.,26,.,.,.,.,
Cc1ccc(NC(=O)CCS(=O)(=O)c2cccc3nonc23)cc1,0,-4,7,3,5,-2,.,.,
Cc1ccc(NC(=O)c2c3c(nc4ccccc24)CCC3)cc1,0,-8,6,-40,-9,18,.,.,
O=C(O)c1cccc(-n2cccc2/C=C/[N+](=O)[O-])c1,94*,76*,41*,25,-21,0,41*,13,
CC[C@]12C(=O)N(C)C[C@H]([C@@H]3C(=O)N(C)C(=O)[C@@H]31)N2C(=O)c1ccc(F)cc1,.,.,.,-6,.,.,.,.,
CCc1ccccc1OCC(=O)NC1CCCC1,0,-6,49*,9,-17,.,-1,-7,
CCOC(=O)C1(C)C=C(Nc2ccc(O)cc2)C(=O)N1c1ccc(O)cc1 (centres undefined),92,16,38*,-3,-28,-15,-10,14,
O=C(NC1CCCCC1)C1CC(=O)N(Cc2ccccc2)C1 (centres undefined),3,-5,-30,-4,-12,-19,.,.,
Cc1ccc2cc(C3CC(c4ccco4)=NN3C(=O)CCCC(=O)O)c(Cl)nc2c1 (centres undefined),68,42,51*,24,-34,4,-30,-38,
CCCNC(=O)C1(C)CCCN(C(=O)CN2C(=O)c3ccccc3C2=O)C1 (centres undefined),.,.,.,-2,.,.,.,.,
COc1ccc(CCn2c(O)cc3nn(-c4nc5ccccc5s4)c(=O)c-3c2C)cc1,68*,64*,46*,-57,-30,60*,78*,-17,
Cc1ccc(C)c(SCC(=O)Nc2cccc(S(=O)(=O)NC3=NCCCCC3)c2)c1,3,14,8,5,-35,7,.,.,
Cc1ccc(-n2nc3ccc(N)cc3n2)cc1Cl,33,10,23,-2,2,5,.,.,
Cc1ccc(NC(=O)CSc2sc3c(O)cc(=O)[nH]c3c2C#N)c(F)c1,28,22,36*,-10,-17,-15,27,1,
CC(=O)C1=C(O)C(=O)N(Cc2ccccc2)C1c1ccco1 (centres undefined),1,44,2,-6,-5,3,.,.,
O=S(=O)(SC1=NCCN1)c1ccccc1,.,.,.,4,.,.,.,.,
O=C(O)C1CCN(c2nc(-c3ccccc3)c3cc(Br)ccc3n2)CC1,10,4,48*,10,-16,5,69*,-12,
SMILES,eIF4H FP inh,PABP FP inh,HCV NS3 hel inh,PABP1 MLLE inh,DNA FID counter-1,core dimer inh,NS3 helicase cf,DNA FID counter-2,others
COc1ccc(-c2cn(-c3ccccc3)c3[n+]2CCS3)cc1,2,1,5,-3,2,-6,.,.,
O=[N+]([O-])c1cccc(NNS(=O)(=O)c2ccccc2F)c1,0,34,-2,30,10,-7,.,.,
COc1cc(C(=O)NCCc2c[nH]c3ccccc23)ccc1OCc1c(C)noc1C,+,59,0,-11,-22,10,.,.,
Cc1cc(C)n2nc(SCc3cc(=O)oc4ccc5ccccc5c34)nc2n1,29,13,9,40*,-9,15,.,.,
Cc1cc(O)c(C(=O)/C=C/c2ccc(C(C)C)cc2)c(=O)o1,1,-14,29,-18,-30,.,.,.,
O=S(=O)(O)Sc1ccccc1,.,.,.,35,.,.,.,.,
O=C(O)c1ccc(N/N=C/c2ccc(C(F)(F)F)cc2)cc1,-2,-2,37*,9,-19,-10,56*,-14,
O=C1NC(=O)C(=Cc2ccco2)S1,.,.,.,3,.,.,.,.,
CCOc1ccc(-c2ccc(/C=C3/C(=N)N4C(C)=CSC4=NC3=O)o2)c([N+](=O)[O-])c1,80*,5.9*,48*,-10,-12,36,-3,2,
COc1ccc(N2C(=O)CC(c3ccccc3)CC2=O)cc1,.,.,.,-7,.,.,.,.,
COCCN(Cc1ccccc1)C(=O)c1cccc(S(=O)(=O)N2CCN(Cc3ccccc3)CC2)c1,.,.,.,-8,.,.,.,.,
CCCCCOc1ccc(C2C(C(=O)c3ccc(C)o3)=C(O)C(=O)N2c2cc(C)on2)cc1 (centres undefined),10,-6,63*,-8,-50,14,162*,-39,FID counter DR=>79
COc1ccc(-n2nc(C(=O)NCC(=O)NCCCN3CC(C)CC(C)C3)c3ccccc3c2=O)cc1Cl (centres undefined),28,10,-51,4,24,-1,.,.,
Cc1ccc(OCC(=O)N/N=C/c2ccc([N+](=O)[O-])o2)cc1,23,-7,13,3,0,-10,.,.,
CCOc1cccc(NC(=O)/C(C#N)=C\c2cn(CC(=O)O)c3ccccc23)c1,3,3,40*,-16,-19,9,49*,-7,
O=C(O)c1ccccc1/C=N/NC(=O)c1cc(-c2ccco2)nc2ccccc12,82*,76*,42*,-25,-20,41,68*,-21,FID counter DR=>79
Cn1c(SCC(=O)NCCc2ccccc2)ncc(C(=O)Nc2ccc(F)cc2)c1=O,.,.,.,-47,.,0,.,.,
